Measured values taken from ChEMBL document CHEMBL1154229 (Bioorg Med Chem Lett, 2009).
pIC50: −log10 of the molar value.

How the values were obtained:
[1] = molecular target: T1, Bifunctional epoxide hydrolase 2 (Homo sapiens, UniProt P34913); assay: Inhibition of human soluble epoxide hydrolase
T1 sequence (P34913 whole entry): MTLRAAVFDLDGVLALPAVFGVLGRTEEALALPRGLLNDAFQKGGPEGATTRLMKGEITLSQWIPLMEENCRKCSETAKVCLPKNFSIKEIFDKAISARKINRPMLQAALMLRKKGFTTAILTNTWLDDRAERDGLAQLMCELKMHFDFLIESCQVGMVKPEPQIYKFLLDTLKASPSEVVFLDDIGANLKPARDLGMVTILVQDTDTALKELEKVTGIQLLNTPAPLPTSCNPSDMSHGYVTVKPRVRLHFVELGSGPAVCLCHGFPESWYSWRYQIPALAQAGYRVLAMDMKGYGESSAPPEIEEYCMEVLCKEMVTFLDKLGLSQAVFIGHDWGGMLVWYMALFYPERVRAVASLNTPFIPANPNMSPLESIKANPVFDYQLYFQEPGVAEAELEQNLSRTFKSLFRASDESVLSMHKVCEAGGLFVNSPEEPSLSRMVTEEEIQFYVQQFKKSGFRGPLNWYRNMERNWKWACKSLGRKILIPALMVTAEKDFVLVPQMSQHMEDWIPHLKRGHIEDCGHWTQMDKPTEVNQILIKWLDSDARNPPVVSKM

[2] = molecular target: T2, Bifunctional epoxide hydrolase 2 (Rattus norvegicus, UniProt P80299); assay: Inhibition of rat soluble epoxide hydrolase
T2 sequence (P80299 whole entry): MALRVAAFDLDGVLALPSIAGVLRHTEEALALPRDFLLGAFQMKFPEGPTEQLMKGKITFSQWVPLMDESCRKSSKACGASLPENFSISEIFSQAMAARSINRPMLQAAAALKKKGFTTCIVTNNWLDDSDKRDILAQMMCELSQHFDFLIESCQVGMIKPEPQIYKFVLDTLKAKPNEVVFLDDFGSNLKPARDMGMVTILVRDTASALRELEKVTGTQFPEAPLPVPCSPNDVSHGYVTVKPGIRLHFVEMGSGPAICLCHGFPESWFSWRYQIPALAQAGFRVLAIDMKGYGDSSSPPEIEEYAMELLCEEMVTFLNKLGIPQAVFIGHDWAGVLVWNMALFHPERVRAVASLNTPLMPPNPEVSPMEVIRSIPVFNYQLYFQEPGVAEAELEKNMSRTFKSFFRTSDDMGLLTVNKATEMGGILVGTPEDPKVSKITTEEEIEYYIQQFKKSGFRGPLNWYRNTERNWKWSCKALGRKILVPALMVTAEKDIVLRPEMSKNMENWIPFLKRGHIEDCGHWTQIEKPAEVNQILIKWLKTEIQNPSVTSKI

[3] = molecular target: T1, Bifunctional epoxide hydrolase 2; assay: Inhibition of human soluble epoxide hydrolase in HEK293 cells assessed as DHET production; type: cell-based
Summary of the method: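 Whole-cell 14,15-DHET production assay in HEK293 cells, run with or without 10% human serum. Values come from one or two experiments, each in triplicate, with repeats within 20%.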

[4] = Inhibition of potassium channel IKr
[5] = molecular target: Cytochrome P450 2C9 (Homo sapiens, UniProt P11712); assay: Inhibition of CYP2C9; type: ADME
[6] = molecular target: Cytochrome P450 3A4 (Homo sapiens, UniProt P08684); assay: Inhibition of CYP3A4; type: ADME
[7] = molecular target: Cytochrome P450 2D6 (Homo sapiens, UniProt P10635); assay: Inhibition of CYP2D6; type: ADME
[8] = molecular target: T3, Epoxide hydrolase 1 (Homo sapiens, UniProt P07099); assay: Inhibition of human microsomal epoxide hydrolase
T3 sequence (P07099 whole entry): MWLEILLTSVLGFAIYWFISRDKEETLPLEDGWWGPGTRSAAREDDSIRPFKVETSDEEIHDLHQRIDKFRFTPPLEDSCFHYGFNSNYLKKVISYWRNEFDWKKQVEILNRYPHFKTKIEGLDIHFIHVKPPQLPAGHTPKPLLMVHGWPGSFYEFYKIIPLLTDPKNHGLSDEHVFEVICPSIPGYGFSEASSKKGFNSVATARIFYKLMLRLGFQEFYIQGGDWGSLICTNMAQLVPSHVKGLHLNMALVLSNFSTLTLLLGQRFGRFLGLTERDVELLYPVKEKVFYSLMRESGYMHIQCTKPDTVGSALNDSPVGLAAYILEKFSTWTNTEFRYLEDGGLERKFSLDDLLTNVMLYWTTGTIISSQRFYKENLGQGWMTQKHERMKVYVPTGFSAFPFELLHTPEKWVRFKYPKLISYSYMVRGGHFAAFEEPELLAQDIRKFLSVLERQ
Summary of the method: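 Human mEH used as the counterscreen enzyme. Values come from one or two experiments, each in triplicate, with repeats within 20%.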

[9] = molecular target: L-type calcium channel; assay: Inhibition of calcium channel diltiazem binding site
[10] = molecular target: Sodium channel protein type 5 subunit alpha (Homo sapiens, UniProt Q14524); assay: Inhibition of Nav1.5 channel
Sodium channel protein type 5 subunit alpha, sequence (Q14524 whole entry): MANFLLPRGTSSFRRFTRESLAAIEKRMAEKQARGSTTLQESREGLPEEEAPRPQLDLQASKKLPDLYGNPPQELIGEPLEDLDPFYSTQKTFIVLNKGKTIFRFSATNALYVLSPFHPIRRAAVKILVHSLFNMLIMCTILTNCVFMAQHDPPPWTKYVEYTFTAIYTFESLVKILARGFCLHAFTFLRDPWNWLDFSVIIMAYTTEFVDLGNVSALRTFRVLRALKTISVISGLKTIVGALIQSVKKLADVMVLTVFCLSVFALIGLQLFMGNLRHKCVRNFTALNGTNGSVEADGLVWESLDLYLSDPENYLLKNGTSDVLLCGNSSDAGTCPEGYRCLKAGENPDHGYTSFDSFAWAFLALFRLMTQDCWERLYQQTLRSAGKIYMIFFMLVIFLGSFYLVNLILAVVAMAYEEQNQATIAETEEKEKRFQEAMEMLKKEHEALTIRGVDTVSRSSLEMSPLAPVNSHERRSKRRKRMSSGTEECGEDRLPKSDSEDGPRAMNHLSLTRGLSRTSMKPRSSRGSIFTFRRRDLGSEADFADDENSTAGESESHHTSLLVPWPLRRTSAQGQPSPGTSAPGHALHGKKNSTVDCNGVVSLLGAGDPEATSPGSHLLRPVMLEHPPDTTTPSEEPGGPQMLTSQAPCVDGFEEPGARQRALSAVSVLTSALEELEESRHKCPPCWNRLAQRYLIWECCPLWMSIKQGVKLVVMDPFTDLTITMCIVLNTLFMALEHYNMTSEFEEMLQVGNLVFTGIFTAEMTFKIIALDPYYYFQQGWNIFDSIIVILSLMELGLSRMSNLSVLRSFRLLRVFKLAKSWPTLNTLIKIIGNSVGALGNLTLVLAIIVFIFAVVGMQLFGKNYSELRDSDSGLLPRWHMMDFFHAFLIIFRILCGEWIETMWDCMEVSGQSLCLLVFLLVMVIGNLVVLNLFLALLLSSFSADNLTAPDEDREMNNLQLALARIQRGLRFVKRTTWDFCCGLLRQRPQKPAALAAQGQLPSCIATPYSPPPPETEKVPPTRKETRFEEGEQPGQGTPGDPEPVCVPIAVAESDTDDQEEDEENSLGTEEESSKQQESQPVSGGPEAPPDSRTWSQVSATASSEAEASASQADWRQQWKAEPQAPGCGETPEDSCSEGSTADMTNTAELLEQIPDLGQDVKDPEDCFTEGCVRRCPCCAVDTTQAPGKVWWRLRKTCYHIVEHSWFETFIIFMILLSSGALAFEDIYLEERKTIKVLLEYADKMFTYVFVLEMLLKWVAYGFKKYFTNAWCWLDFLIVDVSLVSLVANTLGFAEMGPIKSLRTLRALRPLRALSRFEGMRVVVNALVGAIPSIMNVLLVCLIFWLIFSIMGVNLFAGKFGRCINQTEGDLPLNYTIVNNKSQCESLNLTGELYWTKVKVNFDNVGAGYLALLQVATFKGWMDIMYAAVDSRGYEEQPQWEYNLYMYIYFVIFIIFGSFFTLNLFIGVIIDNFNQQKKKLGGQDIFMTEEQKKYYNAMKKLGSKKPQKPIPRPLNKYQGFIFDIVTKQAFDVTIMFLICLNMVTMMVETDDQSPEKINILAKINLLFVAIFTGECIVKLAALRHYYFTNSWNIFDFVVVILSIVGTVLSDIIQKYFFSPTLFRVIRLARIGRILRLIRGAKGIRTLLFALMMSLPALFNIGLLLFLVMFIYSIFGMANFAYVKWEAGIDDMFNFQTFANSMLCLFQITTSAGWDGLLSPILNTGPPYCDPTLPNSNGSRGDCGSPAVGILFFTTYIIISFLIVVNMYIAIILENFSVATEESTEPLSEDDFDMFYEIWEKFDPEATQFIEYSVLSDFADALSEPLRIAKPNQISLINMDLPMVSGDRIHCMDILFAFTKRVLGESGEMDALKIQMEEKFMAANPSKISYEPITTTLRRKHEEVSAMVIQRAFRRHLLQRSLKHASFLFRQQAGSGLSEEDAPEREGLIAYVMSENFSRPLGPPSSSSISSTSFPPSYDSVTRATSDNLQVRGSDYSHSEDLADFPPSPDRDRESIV

Cytochrome P450 3A4, sequence (P08684 whole entry): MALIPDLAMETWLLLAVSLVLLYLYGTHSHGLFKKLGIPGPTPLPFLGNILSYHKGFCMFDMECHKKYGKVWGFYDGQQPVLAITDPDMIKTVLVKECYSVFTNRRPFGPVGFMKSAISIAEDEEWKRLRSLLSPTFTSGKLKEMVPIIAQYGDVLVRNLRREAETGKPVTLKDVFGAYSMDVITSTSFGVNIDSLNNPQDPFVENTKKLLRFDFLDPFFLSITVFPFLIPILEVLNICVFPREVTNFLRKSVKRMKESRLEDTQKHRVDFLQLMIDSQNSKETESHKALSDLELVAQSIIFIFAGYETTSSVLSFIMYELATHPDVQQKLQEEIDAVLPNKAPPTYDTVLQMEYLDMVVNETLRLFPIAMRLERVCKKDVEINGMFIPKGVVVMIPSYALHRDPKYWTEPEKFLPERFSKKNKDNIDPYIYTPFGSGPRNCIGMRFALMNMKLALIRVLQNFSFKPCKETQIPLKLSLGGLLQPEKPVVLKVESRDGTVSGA
Cytochrome P450 2D6, sequence (P10635 whole entry): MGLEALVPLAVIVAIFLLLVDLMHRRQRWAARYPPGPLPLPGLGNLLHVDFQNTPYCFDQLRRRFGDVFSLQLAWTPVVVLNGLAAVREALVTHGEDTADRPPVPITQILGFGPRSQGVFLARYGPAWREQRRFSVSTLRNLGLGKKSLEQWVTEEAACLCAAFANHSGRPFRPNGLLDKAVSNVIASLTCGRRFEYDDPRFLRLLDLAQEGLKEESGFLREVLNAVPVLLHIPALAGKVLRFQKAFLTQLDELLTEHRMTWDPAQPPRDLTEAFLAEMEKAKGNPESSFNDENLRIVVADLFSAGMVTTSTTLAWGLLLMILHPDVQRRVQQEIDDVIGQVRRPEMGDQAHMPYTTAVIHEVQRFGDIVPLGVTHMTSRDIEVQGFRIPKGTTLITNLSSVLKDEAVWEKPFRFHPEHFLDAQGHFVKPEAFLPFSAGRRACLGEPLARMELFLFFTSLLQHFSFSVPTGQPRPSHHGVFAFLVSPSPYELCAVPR
Cytochrome P450 2C9, sequence (P11712 whole entry): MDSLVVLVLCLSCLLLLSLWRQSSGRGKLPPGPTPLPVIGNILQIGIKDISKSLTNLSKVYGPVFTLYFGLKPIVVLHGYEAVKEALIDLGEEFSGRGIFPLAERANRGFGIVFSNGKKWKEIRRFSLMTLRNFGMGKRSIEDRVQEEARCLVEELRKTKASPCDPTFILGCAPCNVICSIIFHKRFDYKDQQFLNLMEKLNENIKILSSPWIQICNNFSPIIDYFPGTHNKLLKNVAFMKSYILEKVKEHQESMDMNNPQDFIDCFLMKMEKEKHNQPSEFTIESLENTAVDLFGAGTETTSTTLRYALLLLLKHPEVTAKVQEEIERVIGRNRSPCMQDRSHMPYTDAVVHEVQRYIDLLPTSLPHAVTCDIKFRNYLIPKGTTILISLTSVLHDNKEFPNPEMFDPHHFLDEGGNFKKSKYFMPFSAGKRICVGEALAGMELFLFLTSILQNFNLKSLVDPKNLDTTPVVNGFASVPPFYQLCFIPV

| Compound | pIC50 [1] | pIC50 [2] | pIC50 [3] | pIC50 [4] | pIC50 [5] | pIC50 [6] | pIC50 [7] | pIC50 [8] | pIC50 [9] | pIC50 [10] |
| --- | --- | --- | --- | --- | --- | --- | --- | --- | --- | --- |
| COC(=O)CCC1(c2ccccc2)CCCN(C(=O)Nc2ccc(Cl)cc2)C1 (configuration not stated) | > 9.00 | 8.52 | – | – | – | – | – | – | – | – |
| O=C(CCC1(c2ccccc2)CCCN(C(=O)Nc2ccc(Cl)cc2)C1)Nc1nn[nH]n1 (configuration not stated) | 8.85 | 7.47 | 8.85 | 4.57 | < 5.00 | < 5.00 | < 5.00 | < 4.00 | – | – |
| CCN(CC)C(=O)CCC1(c2ccccc2)CCCN(C(=O)Nc2ccc(Cl)cc2)C1 (configuration not stated) | 8.52 | 7.51 | – | 5.22 | < 5.00 | > 5.00 | < 5.00 | – | 6.00 | < 5.00 |
| CC1(c2ccccc2)CCCN(C(=O)Nc2noc3ccccc23)C1 (configuration not stated) | – | 6.68 | – | 4.74 | > 5.00 | < 5.00 | < 5.00 | – | 4.72 | > 5.00 |
| O=C(O)CCC1(c2ccncc2)CCCN(C(=O)Nc2ccc(Cl)cc2)C1 (configuration not stated) | 7.52 | 6.33 | – | < 4.52 | 5.00 | < 5.00 | < 5.00 | < 4.00 | < 4.52 | < 5.00 |
| CC1(c2ccccc2)CCCN(C(=O)NCc2ccc(-c3cccc(Cl)c3)cc2)C1 (configuration not stated) | 7.85 | 8.15 | – | 5.70 | – | > 5.00 | – | 4.66 | – | – |
| CC1(c2ccccc2)CCCN(C(=O)NCc2ccc(-c3ccccc3C(F)(F)F)cc2)C1 (configuration not stated) | 8.10 | 7.96 | – | 6.70 | > 5.00 | > 5.00 | < 5.00 | < 4.00 | 6.15 | < 6.00 |
| CC1(c2ccccc2)CCCN(C(=O)Nc2ccc(-c3ccccc3)cc2)C1 (configuration not stated) | 8.15 | 8.22 | – | 4.68 | > 5.00 | < 5.00 | < 5.00 | – | 6.05 | > 5.00 |
| CC1(c2ccccc2)CCCN(C(=O)Nc2ccncc2)C1 (configuration not stated) | 6.26 | 6.46 | – | 5.30 | < 5.00 | > 5.00 | < 5.00 | < 4.00 | 4.82 | < 5.00 |
| O=C(O)CCC1(c2cccnc2)CCCN(C(=O)Nc2ccc(Cl)cc2)C1 (configuration not stated) | 7.55 | 6.48 | – | < 4.52 | < 5.00 | < 5.00 | < 5.00 | – | < 4.52 | < 5.00 |
| O=C(O)CCC1(c2ccccn2)CCCN(C(=O)Nc2ccc(Cl)cc2)C1 (configuration not stated) | 7.72 | 6.54 | – | < 4.52 | < 5.00 | < 5.00 | < 5.00 | – | < 4.52 | < 5.00 |
| O=C(O)CCC1(c2cccc(C(F)(F)F)c2)CCCN(C(=O)Nc2ccc(Cl)cc2)C1 (configuration not stated) | 7.92 | 6.75 | – | < 4.52 | < 5.00 | < 5.00 | < 5.00 | < 4.00 | < 4.52 | < 5.00 |
| O=C(O)CCC1(c2ccc(-c3ccccc3)cc2)CCCN(C(=O)Nc2ccc(OC(F)(F)F)cc2)C1 (configuration not stated) | – | 6.38 | > 9.00 | 4.68 | > 5.00 | < 5.00 | < 5.00 | – | < 4.52 | > 5.00 |
| CC1(c2ccccc2)CCCN(C(=O)NCCCc2cccnc2)C1 (configuration not stated) | 8.15 | – | 8.10 | 5.30 | < 5.00 | > 5.00 | < 5.00 | 5.52 | – | – |
| CC1(c2ccccc2)CCCN(C(=O)NCCc2ccc3nccnc3c2)C1 (configuration not stated) | – | 7.72 | 8.52 | 5.05 | > 5.00 | > 5.00 | 5.00 | < 4.00 | – | – |
